This note sets out measurements from ChEMBL document CHEMBL1137539, “Synthesis and in vitro evaluation of 5-arylidene-3-hydroxyalkyl-2-phenylimino-4-thiazolidinones with antidegenerative activity on human chondrocyte cultures” (Bioorg Med Chem, 2007).

Calls of active or inactive are those of the source. The rule behind the calls is not given here.

Data set [1] in a line: Toxicity in human articular chondrocytes assessed as reduction of tetrazolium salt metabolism after 120 hrs by MTT assay. It counts as cell-based. The essentials: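 Enzymatically isolated human articular chondrocytes were treated with compound (10, 50, 100 µg/mL) plus IL-1β (10 ng/mL). Viability was measured at 120 h by MTT cleavage by mitochondrial dehydrogenases and read as absorbance, mean with SEM.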
A general note: Tetrazolium dyes change colour on reduction, which living cells bring about.

For data set [2], the species on record is Homo sapiens. The experiment in a line: Inhibition of IL1-beta induced nitrite production in human articular chondrocytes at 50 ug/ml after 120 hrs. It counts as functional, cell-based.
The species entered for data set [3] is Homo sapiens. The experiment in a line: Inhibition of IL1-beta induced glycosaminoglycans depletion in human articular chondrocytes 10 ug/ml to 100 ug/ml. It counts as functional, cell-based. The essentials:
(§1)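 Cartilage from femoral neck fracture patients was digested enzymatically to give chondrocytes. After 24 h the cells received compound at 10, 50 and 100 µg/mL together with IL-1β at 10 ng/mL. Total GAGs released into the medium were measured at 120 h and expressed as µg/mL, mean with SEM.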

The species named for data set [4] is Homo sapiens. Description: Inhibition of IL1-beta induced PGE2 production in human articular chondrocytes at 10 ug/ml to 100 ug/ml. The class given is functional, cell-based. The method, boiled down:
(§2)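 Human articular chondrocytes came from cartilage taken at femoral neck fracture surgery and were isolated by enzymatic digestion. After 24 h in culture they were exposed to compound (10, 50, 100 µg/mL) with IL-1β (10 ng/mL). Supernatant was collected at 120 h and PGE2 was quantified by enzyme immunoassay (detection limit 1 pg/mL). Values are means with SEM.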

The species entered for data set [5] is Homo sapiens. Description: Inhibition of IL1-beta induced nitrite production in human articular chondrocytes at 10 ug/ml after 120 hrs. The class given is functional, cell-based.
Data set [6] is filed under the species Homo sapiens. Description: Inhibition of IL1-beta induced nitrite production in human articular chondrocytes at 100 ug/ml after 120 hrs. It counts as functional, cell-based.
Data set [7] is filed under the species Homo sapiens. The experiment in a line: Inhibition of IL1-beta induced MMP3 secretion in human articular chondrocytes at 10 ug/ml to 100 ug/ml. It counts as functional, cell-based. The essentials: (§3)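 Chondrocytes were isolated from human articular cartilage taken at femoral neck fracture surgery, by sequential hyaluronidase, pronase and collagenase digestion, then cultured. After 24 h they were treated with test compound (10, 50 and 100 µg/mL) plus IL-1β (10 ng/mL). Supernatants were collected at 120 h and MMP-3 was measured by ELISA (detection limit 1 ng/mL). Values are means with SEM.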

Data set [8] is described as follows: Inhibition of IL1-beta induced glycosaminoglycans depletion in human articular chondrocytes at 100 ug/ml. It counts as functional. The method, boiled down:
as §1

Data set [9] can be described thus: Inhibition of IL1-beta induced PGE2 production in human articular chondrocytes at 100 ug/ml. The class given is functional. The method, boiled down:
as §2

Data set [10] in a line: Inhibition of IL1-beta induced MMP3 secretion in human articular chondrocytes at 100 ug/ml. It counts as functional. The method, boiled down: as §3

As to `COc1ccc(/C=C2\S/C(=N\c3ccccc3)N(CCO)C2=O)cc1`, the Activity entry in data set [1] is “Non-toxic”. The outcome in the data set filed under Homo sapiens [2], in the data set listed under Homo sapiens [3], in the data set listed under Homo sapiens [4], in the data set filed under Homo sapiens [5] and in the data set filed under Homo sapiens [6] was Active.
For the molecule `COc1ccc(/C=C2\S/C(=N\c3ccccc3)N(CCCO)C2=O)cc1`, the Activity entry in data set [1] is reported as “Non-toxic”. For the same molecule, the result in the data set filed under Homo sapiens [2], in the data set filed under Homo sapiens [3], in the data set listed under Homo sapiens [7], in the data set listed under Homo sapiens [4], in the data set filed under Homo sapiens [5] and in the data set listed under Homo sapiens [6] was Active.
As to `CSc1ccc(/C=C2\S/C(=N\c3ccccc3)N(CCO)C2=O)cc1`, the Activity result is “Non-toxic” in data set [1] and 339000 ng/mL in data set [8]. Also, the outcome in the data set listed under Homo sapiens [2], in the data set filed under Homo sapiens [4], in the data set listed under Homo sapiens [5] and in the data set filed under Homo sapiens [6] was Active.
With `CS(=O)(=O)c1ccc(/C=C2\S/C(=N\c3ccccc3)N(CCCO)C2=O)cc1`, the figures for the Activity result in data set [1] and in data set [9] were “Non-toxic” and 53.22 ng/mL, respectively. Further, the outcome in the data set listed under Homo sapiens [2], in the data set listed under Homo sapiens [3], in the data set listed under Homo sapiens [5] and in the data set filed under Homo sapiens [6] was Active.
As for `COc1cccc(/C=C2\S/C(=N\c3ccccc3)N(CCCO)C2=O)c1`, the Activity entry in data set [1] is recorded as “Non-toxic”. Moreover, the outcome in the data set filed under Homo sapiens [2], in the data set listed under Homo sapiens [3], in the data set listed under Homo sapiens [4], in the data set filed under Homo sapiens [5] and in the data set listed under Homo sapiens [6] was Active.
On to `O=C1/C(=C/c2ccc(Cl)cc2)S/C(=N\c2ccccc2)N1CCO`, for which the Activity entry in data set [1] was “Non-toxic”. Moreover, the result in the data set filed under Homo sapiens [2], in the data set filed under Homo sapiens [3], in the data set listed under Homo sapiens [4], in the data set listed under Homo sapiens [5] and in the data set listed under Homo sapiens [6] was Active.
Take `CSc1ccc(/C=C2\S/C(=N\c3ccccc3)N(CCCO)C2=O)cc1`: the Activity result in [1] is listed as “Non-toxic”. The result in the data set listed under Homo sapiens [2], in the data set listed under Homo sapiens [3], in the data set filed under Homo sapiens [4], in the data set filed under Homo sapiens [5] and in the data set filed under Homo sapiens [6] was Active.
In data set [10], `COc1ccc2c(c1)c(CC(=O)O)c(C)n2C(=O)c1ccc(Cl)cc1` [INDOMETHACIN] had an Activity of 62.64 ng/mL.
As for `COc1cccc(/C=C2\S/C(=N\c3ccccc3)N(CCO)C2=O)c1`, the Activity result in data set [1] was “Non-toxic”. The outcome in the data set listed under Homo sapiens [2], in the data set filed under Homo sapiens [3], in the data set listed under Homo sapiens [4], in the data set listed under Homo sapiens [5] and in the data set listed under Homo sapiens [6] was Active.
In the case of `CCCN1C(=O)/C(=C/c2cccc(OC)c2)S/C1=N\c1ccccc1`, the outcome in the data set filed under Homo sapiens [2], in the data set listed under Homo sapiens [4], in the data set listed under Homo sapiens [5] and in the data set filed under Homo sapiens [6] was Active.
Consider `O=C1/C(=C/c2ccc(Cl)cc2)S/C(=N\c2ccccc2)N1CCCO`, for which the Activity result in data set [1] is recorded as “Non-toxic”. In addition, the outcome in the data set filed under Homo sapiens [2], in the data set listed under Homo sapiens [3], in the data set listed under Homo sapiens [4], in the data set filed under Homo sapiens [5] and in the data set filed under Homo sapiens [6] was Active.
In the case of `CS(=O)(=O)c1ccc(/C=C2\S/C(=N\c3ccccc3)N(CCO)C2=O)cc1`, the Activity entry in data set [1] is on record as “Non-toxic”. Besides, the result in the data set listed under Homo sapiens [2], in the data set listed under Homo sapiens [3], in the data set filed under Homo sapiens [4], in the data set filed under Homo sapiens [5] and in the data set filed under Homo sapiens [6] was Active.
